{"source": "ChEMBL document CHEMBL4196194", "about": "“De Novo Design of α-Helical Lipopeptides Targeting Viral Fusion Proteins: A Promising Strategy for Relatively Broad-Spectrum Antiviral Drug Discovery” (J Med Chem, 2018)", "key": {"[1]": {"assay": "Drug distribution in cell membrane of MDCK cells incubated for 0.5 hrs by confocal microscopy", "assay_type": "ADME, cell-based, Canis lupus familiaris", "details": "dog", "method_in_brief": "(§1)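 MDCK cells were pre-stained with 100 nM LysoTracker Red for 1.5 h and washed. They were then given 5 μM NBD-labelled lipopeptide in phenol-red-free DF-12 at 37 °C, 5% CO2. Confocal imaging with a 20× objective was done at 10 min, 30 min, 1 h, 2 h and 4 h. Peptide was read in the FITC channel and acidic compartments in the red channel, with colocalization assessed on merged images.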"}, "Influenza A virus [2]": {"test_system": "Influenza A virus", "assay": "Antiviral activity against Influenza A virus (A/Puerto Rico/8/1934(H1N1)) infected in HEK293T cells assessed as inhibition of viral replicon activity incubated for 30 hrs by dual-Glo luciferase assay", "assay_type": "functional, organism-based", "method_in_brief": "(§2)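 HEK293T cells (2.5 × 10^4/well) transfected with plasmids for NP, PB1, PB2, PA plus p0LN-S-Luc firefly and pRL-SV40 Renilla reporters; serially diluted compound added 6 h post-transfection, luciferase read after 30 h by Dual-Glo. Activity = firefly/Renilla ratio; % inhibition normalized to positive and negative controls, curve-fitted; three independent measurements.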"}, "[3]": {"assay": "Drug distribution in acidic vesicles intracellular compartments of MDCK cells incubated for 4 hrs by LysoTracker Red DND-99 staining based confocal microscopy", "assay_type": "ADME, cell-based, Canis lupus familiaris", "details": "dog", "method_in_brief": "as §1"}, "[4]": {"assay": "Drug distribution in acidic vesicles intracellular compartments of MDCK cells incubated for 1 hrs by LysoTracker Red DND-99 staining based confocal microscopy", "assay_type": "ADME, cell-based, Canis lupus familiaris", "details": "dog", "method_in_brief": "as §1"}, "Influenza A virus [5]": {"test_system": "Influenza A virus", "assay": "Antiviral activity against influenza A virus Hong Kong/8/1968(H3N2) infected in HEK293T cells assessed as inhibition of viral replicon activity incubated for 30 hrs by dual-Glo luciferase assay", "assay_type": "functional, organism-based", "method_in_brief": "as §2"}}, "note": "Calls of active or inactive are those of the source. No cut-off for these calls is given here. Where a SMILES comes first, the peptide text is derived from it. [ ]: non-standard residue; d: D form. The star is where a group is joined. Palmitoyl = CCCCCCCCCCCCCCCC(=O)*; X1 = O=[N+]([O-])c1ccc(*)c2onnc12; βAla = NCCC(=O)O"}
{"smiles": "CCCCCCCCCCCCCCCC(=O)NCCCC[C@H](NC(=O)CCNC(=O)[C@H](CCCCN)NC(=O)[C@H](CCCCN)NC(=O)[C@H](CCC(N)=O)NC(=O)[C@@H](NC(=O)[C@H](CCC(=O)O)NC(=O)[C@H](CCC(=O)O)NC(=O)[C@@H](NC(=O)[C@H](CCCCN)NC(=O)[C@H](CCCCN)NC(=O)[C@H](CCC(N)=O)NC(=O)[C@@H](NC(=O)[C@H](CCC(=O)O)NC(=O)[C@H](CCC(=O)O)NC(=O)[C@@H](NC(=O)[C@H](CCCCN)NC(=O)[C@H](CCCCN)NC(=O)[C@H](CCC(N)=O)NC(=O)[C@@H](NC(=O)[C@H](CCC(=O)O)NC(=O)[C@H](CCC(=O)O)NC(=O)[C@@H](NC(=O)[C@H](CCCCN)NC(=O)[C@H](CCCCN)NC(=O)[C@H](CCC(N)=O)NC(=O)[C@@H](NC(=O)[C@H](CCC(=O)O)NC(=O)[C@H](CCC(=O)O)NC(=O)[C@@H](NC(=O)[C@H](CCCCN)NC(=O)[C@H](CCCCN)NC(=O)[C@H](CCC(N)=O)NC(=O)[C@@H](NC(=O)[C@H](CCC(=O)O)NC(=O)[C@H](CCC(=O)O)NC(=O)[C@@H](NC(=O)CCNc1ccc([N+](=O)[O-])c2nnoc12)[C@@H](C)CC)[C@@H](C)CC)[C@@H](C)CC)[C@@H](C)CC)[C@@H](C)CC)[C@@H](C)CC)[C@@H](C)CC)[C@@H](C)CC)[C@@H](C)CC)[C@@H](C)CC)C(N)=O", "note": "({X1-βAla}-IEEIQKKIEEIQKKIEEIQKKIEEIQKKIEEIQKK[βAla]K(Palmitoyl)-NH2)", "values": [{"measurement": "Drug uptake", "setting": "[1]", "result": "Active"}, {"measurement": "inhibition", "setting": "Influenza A virus [2]", "result": "Active"}, {"measurement": "Drug uptake", "setting": "[3]", "result": "Active"}, {"measurement": "Drug uptake", "setting": "[4]", "result": "Active"}, {"measurement": "inhibition", "setting": "Influenza A virus [5]", "result": "Active"}]}
